For test [1], the system named is Staphylococcus aureus. The test can be described thus: Antibacterial activity against methicillin-resistant Staphylococcus aureus at 100 ug/well after 24 hrs by well diffusion assay. The format is functional. Particulars: for zone of inhibition at 100 µg/disc: read-out: DIZ. The gist of the method:
(§1)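 Agar well diffusion on Mueller Hinton agar: 17 h cultures swabbed over the surface, wells cut with a cork borer after 10 min. Each well loaded with 10 µl of a 10 mg/mL DMSO stock (100 µg/well), with a DMSO control well. Plates incubated at 37 °C for 24 h. Zone of inhibition diameter measured in mm.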

Test [2] has as its system Candida albicans. The test can be described thus: Antifungal activity against fluconazole-resistant Candida albicans by NCCLS method. Type of test: functional.
The test system of test [3] is Candida albicans. Put plainly: Antifungal activity against fluconazole-resistant Candida albicans at 100 ug/well after 24 hrs by well diffusion assay. The format is functional. Particulars: for zone of inhibition at 100 µg/disc: read-out: DIZ. The gist of the method:
as §1
(In general: In agar diffusion tests the substance spreads into inoculated agar from a disc or well.)

The test system of another test is HeLa. Put plainly: Cytotoxicity against human HeLa cells assessed as reduction in cell viability after 48 hrs by MTT assay. Type of test: functional, cell-based. (In general: Tetrazolium dyes change colour on reduction, which living cells bring about.)
Test [4] concerns Staphylococcus aureus. The test can be described thus: Antibacterial activity against methicillin-resistant Staphylococcus aureus by NCCLS method. The format is functional.
Another test has as its system Pseudomonas aeruginosa. Put plainly: Antibacterial activity against Pseudomonas aeruginosa MTCC 201 at 100 ug/well after 24 hrs by well diffusion assay. The format is functional. The gist of the method: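 17 h bacterial cultures swabbed onto Mueller Hinton agar; after 10 min wells were cut with a cork borer and loaded with compound from a 10 mg/mL stock, with a DMSO control. Plates were held at 37 °C for 24 h, and susceptibility was read as the diameter of the zone of inhibition in mm.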

The test system of the next test is SAS. Put plainly: Cytotoxicity against human SAS cells assessed as reduction in cell viability after 48 hrs by MTT assay. The format is functional, cell-based.

Converted amounts (≈) assume the structure as drawn. The source made the active and inactive calls. The rule behind the calls is not given here.

The MIC is the least concentration at which growth counts as inhibited. A higher MIC goes with a less susceptible organism. For orientation: IC50 means the point on the concentration scale where inhibition reaches its midpoint.

Take `CC1=CC(=O)c2c(O)cccc2C1=O` [PLUMBAGIN]: the zone of inhibition at 100 µg/disc in the test on Staphylococcus aureus [1] and with Candida albicans [3] was 12 mm each time. For the same compound, the minimum inhibitory concentration (MIC) with Candida albicans [2] and with Staphylococcus aureus [4] was 125 µg/mL (≈ 664 µM) throughout. In addition, the figures for the IC50 with HeLa and in the test on SAS were 25.5 µM and 3 µM, respectively. Also, the “diameter of the inhibition zone (DIZ)” value in the test on Pseudomonas aeruginosa was “inactive”.
Regarding `COC(=O)CCCNC(=O)CSC1=C(C)C(=O)c2ccccc2C1=O`, the zone of inhibition at 100 µg/disc is 13 mm in the test with Staphylococcus aureus [1] and 12 mm in the test on Candida albicans [3]. The MIC with Candida albicans [2] and in the test on Staphylococcus aureus [4] was 15.6 µg/mL (≈ 43.2 µM) in each case. Further, the “diameter of the inhibition zone (DIZ)” value in the test on Pseudomonas aeruginosa was “inactive”.
In the case of `COC(=O)CNC(=O)CSC1=C(C)C(=O)c2cccc(OC)c2C1=O`, the zone of inhibition at 100 µg/disc in the test on Staphylococcus aureus [1] was found to be 20 mm; in the test with Candida albicans [3], 21 mm. Further, the MIC against Candida albicans [2] and with Staphylococcus aureus [4] was 125 µg/mL (≈ 344 µM) in each case. For the same compound, in the test with Pseudomonas aeruginosa, the “diameter of the inhibition zone (DIZ)” value is “inactive”.
With `COC(=O)[C@H](C)NC(=O)CSC1=C(OC)C(=O)c2ccccc2C1=O`, the results for the zone of inhibition at 100 µg/disc in the test on Staphylococcus aureus [1] and in the test on Candida albicans [3] were 19 mm and 26 mm, respectively. Besides, the minimum inhibitory concentration (MIC) in the test on Candida albicans [2] and against Staphylococcus aureus [4] was 62.5 µg/mL (≈ 172 µM) throughout. The IC50 in the test on HeLa worked out at 39 µM; in the test on SAS, 14 µM. In addition, in the test with Pseudomonas aeruginosa, the “diameter of the inhibition zone (DIZ)” value is “inactive”.
With `COC(=O)[C@H](CC(C)C)NC(=O)CSC1=C(C)C(=O)c2ccccc2C1=O`, the values for the zone of inhibition at 100 µg/disc with Staphylococcus aureus [1] and in the test with Candida albicans [3] were 18 mm and 20 mm, respectively. The minimal inhibitory concentration (MIC) with Candida albicans [2] and in the test with Staphylococcus aureus [4] was 15.6 µg/mL (≈ 40.1 µM) each time. Also, in the test on Pseudomonas aeruginosa, the “diameter of the inhibition zone (DIZ)” value was “inactive”.
As for `COC(=O)[C@H](C)NC(=O)CSC1=C(C)C(=O)c2ccccc2C1=O`, the zone of inhibition at 100 µg/disc was 23 mm in the test with Staphylococcus aureus [1] and 26 mm with Candida albicans [3]. The MIC against Candida albicans [2] and with Staphylococcus aureus [4] was 15.6 µg/mL (≈ 44.9 µM) throughout. For the same compound, the “diameter of the inhibition zone (DIZ)” value in the test on Pseudomonas aeruginosa was “inactive”.
For the compound `COC(=O)[C@H](Cc1ccccc1)NC(=O)CSC1=CC(=O)c2cccc(OC)c2C1=O`, the zone of inhibition at 100 µg/disc in the test on Staphylococcus aureus [1] worked out at 15 mm; in the test on Candida albicans [3], 17 mm. In addition, the minimal inhibitory concentration (MIC) against Candida albicans [2] and against Staphylococcus aureus [4] was 7.8 µg/mL (≈ 17.7 µM) in each case. Further, the half-inhibitory concentration (IC50) in the test with HeLa was 58 µM; in the test with SAS, 40 µM. In addition, the “diameter of the inhibition zone (DIZ)” value with Pseudomonas aeruginosa was “inactive”.
Regarding `COC(=O)[C@H](CC(C)C)NC(=O)CSC1=C(OC)C(=O)c2ccccc2C1=O`, the zone of inhibition at 100 µg/disc with Staphylococcus aureus [1] turned out to be 21 mm; in the test on Candida albicans [3] it was 19 mm. The values for the MIC in the test on Candida albicans [2] and against Staphylococcus aureus [4] were 62.5 µg/mL (≈ 154 µM) and 7.8 µg/mL (≈ 19.2 µM), respectively. Further, the half-maximal inhibitory concentration (IC50) stood at 63 µM in the test on HeLa and 25.5 µM with SAS. In addition, in the test with Pseudomonas aeruginosa, the “diameter of the inhibition zone (DIZ)” value was “inactive”.
As to `CN[C@@H]1[C@H](O[C@H]2[C@H](O[C@H]3[C@H](O)[C@@H](O)[C@H](N=C(N)N)[C@@H](O)[C@@H]3N=C(N)N)O[C@@H](C)[C@]2(O)C=O)O[C@@H](CO)[C@H](O)[C@H]1O` [STREPTOMYCIN], the zone of inhibition at 100 µg/disc in the test on Staphylococcus aureus [1] came out at 24 mm; in the test on Pseudomonas aeruginosa (MTCC 201, 24 h, read-out: DIZ) it was 13 mm. In addition, in the test with Candida albicans [3], the “diameter of the inhibition zone (DIZ)” value is “inactive”. Moreover, the MIC against Staphylococcus aureus [4] worked out at 3.9 µg/mL (≈ 6.71 µM).
On to `COC(=O)[C@H](Cc1ccccc1)NC(=O)CSC1=C(C)C(=O)c2ccccc2C1=O`, for which the zone of inhibition at 100 µg/disc was 13 mm in the test with Staphylococcus aureus [1] and 16 mm in the test on Candida albicans [3]. The minimum inhibitory concentration (MIC) against Candida albicans [2] and against Staphylococcus aureus [4] was 15.6 µg/mL (≈ 36.8 µM) in each case. Also, the “diameter of the inhibition zone (DIZ)” value in the test on Pseudomonas aeruginosa is “inactive”.
As to `COC(=O)CCCNC(=O)CSC1=C(C)C(=O)c2cccc(OC)c2C1=O`, the zone of inhibition at 100 µg/disc turned out to be 20 mm with Staphylococcus aureus [1] and 21 mm in the test with Candida albicans [3]. The MIC against Candida albicans [2] and in the test with Staphylococcus aureus [4] was 15.6 µg/mL (≈ 39.9 µM) throughout. In the test with Pseudomonas aeruginosa, the “diameter of the inhibition zone (DIZ)” value is “inactive”.
For `COC(=O)[C@H](C)NC(=O)CSC1=C(C)C(=O)c2cccc(OC)c2C1=O`, the zone of inhibition at 100 µg/disc with Staphylococcus aureus [1] and in the test with Candida albicans [3] was 18 mm throughout. For the same compound, the minimal inhibitory concentration (MIC) against Candida albicans [2] and in the test with Staphylococcus aureus [4] was 125 µg/mL (≈ 331 µM) throughout. Further, the “diameter of the inhibition zone (DIZ)” value in the test with Pseudomonas aeruginosa is “inactive”.
As for `COC(=O)CNC(=O)CSC1=C(C)C(=O)c2ccccc2C1=O`, the figures for the zone of inhibition at 100 µg/disc with Staphylococcus aureus [1] and in the test on Candida albicans [3] were 23 mm and 22 mm, respectively. For the same compound, the minimum inhibitory concentration (MIC) with Candida albicans [2] and with Staphylococcus aureus [4] was 15.6 µg/mL (≈ 46.8 µM) throughout. The “diameter of the inhibition zone (DIZ)” value in the test with Pseudomonas aeruginosa was “inactive”.
In the case of `O=C1C=CC(=O)c2c(O)cccc21`, the “diameter of the inhibition zone (DIZ)” value in the test with Staphylococcus aureus [1], with Candida albicans [3] and in the test with Pseudomonas aeruginosa was “inactive” throughout.
For `CC[C@H](C)[C@H](NC(=O)CSC1=C(C)C(=O)c2cccc(OC)c2C1=O)C(=O)OC`, the “diameter of the inhibition zone (DIZ)” value in the test on Staphylococcus aureus [1], with Candida albicans [3] and in the test with Pseudomonas aeruginosa was “inactive” in each case.

(Values after ChEMBL document CHEMBL3352332, “Synthesis and SAR study of novel anticancer and antimicrobial naphthoquinone amide derivatives” (Bioorg Med Chem Lett, 2014).)
